Measurements from ChEMBL document CHEMBL4184255, “Formoxanthone C, isolated from Cratoxylum formosum ssp. pruniflorum, reverses anticancer drug resistance by inducing both apoptosis and autophagy in human A549 lung cancer cells” (Bioorg Med Chem Lett, 2018).
Values after ≈ are worked out from the molar mass of the structure shown. Active and inactive are the calls of the source. The calls are words filed in the database; no cut-off is given here.

Experiments:
Homo sapiens [1] = species on record: Homo sapiens; assay: Induction of autophagy in multidrug resistant human A549RT-eto cells assessed as increase in LC3-I to LC3-II conversion at 20 ug/ml incubated for 24 hrs in presence of pan-caspase inhibitor Z-VAD by immunoblot; assay type: functional
How it was run: (§1)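 A549RT-eto cells given 20 µg/ml alone, Z-VAD (20 µM) alone, or both for 24 h; MTT viability, mean of at least three experiments; lysates on 12% SDS-PAGE immunoblotted for cleaved PARP, beclin-1, LC3B and Atg5.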

[2] = Induction of cell death in multidrug resistant human A549RT-eto cells at 20 ug/ml incubated for 24 hrs in presence of HDAC4 siRNA by MTT assay; assay type: functional
How it was run: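 A549RT-eto cells transfected with control or HDAC4 siRNA (100 nM), then exposed to XanX 20 µg/ml for 24 h. Morphology checked by light microscope. Viability by MTT assay as percentage relative viability, mean of three experiments.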

Homo sapiens [3] = species on record: Homo sapiens; assay: Induction of autophagy in multidrug resistant human A549RT-eto cells assessed as increase in LC3-I to LC3-II conversion at 20 ug/ml incubated for 24 hrs in presence of HDAC4 siRNA by immunoblot; assay type: functional
How it was run: (§2)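 A549RT-eto cells transfected with control or HDAC4 siRNA (100 nM), then 20 µg/ml for 24 h; MTT viability, mean of three experiments; lysates on 12% SDS-PAGE immunoblotted for HDAC4, beclin-1 and LC3-I cleavage.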

Homo sapiens [4] = species on record: Homo sapiens; assay: Induction of cell death in multidrug resistant human A549RT-eto cells at 20 ug/ml incubated for 24 hrs in presence of beclin-1 siRNA by light microscopy; assay type: functional
How it was run: (§3)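 A549RT-eto cells transfected with control or beclin-1 siRNA (100 nM), then given 0 or 20 µg/ml for 24 h; viability by light microscopy and MTT as percent relative viability, mean of three experiments; lysates on 12% SDS-PAGE immunoblotted for PARP cleavage, beclin-1 and LC3.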

Homo sapiens [5] = species on record: Homo sapiens; assay: Induction of autophagy in multidrug resistant human A549RT-eto cells assessed as increase in beclin-1 protein level at 20 ug/ml incubated for 24 hrs by immunoblot; assay type: functional
Homo sapiens [6] = species on record: Homo sapiens; assay: Reduction in HDAC4 protein expression in multidrug resistant human A549RT-eto cells at 20 ug/ml incubated for 24 hrs by immunoblot; assay type: functional
How it was run: (§4)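 A549 and A549RT-eto cells treated with 20 µg/ml for 24 h; lysates resolved on 8% SDS-PAGE; immunoblot for HDAC4, P-gp and PARP cleavage.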

Homo sapiens [7] = species on record: Homo sapiens; assay: Induction of cell death in multidrug resistant human A549RT-eto cells incubated for 72 hrs by light microscopy; assay type: functional
How it was run: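 A549RT-eto cells given 0, 1.56, 3.13, 6.25, 12.5 or 25 µg/ml for 72 h; morphology and viability judged under light microscope.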

[8] = Induction of cell death in multidrug resistant human A549RT-eto cells at 20 ug/ml incubated for 24 hrs by MTT assay; assay type: functional
Homo sapiens [9] = species on record: Homo sapiens; assay: Cytotoxicity in multidrug resistant human A549RT-eto cells assessed as reduction in cell survival at; assay type: functional, cell-based
Homo sapiens [10] = species on record: Homo sapiens; assay: Induction of autophagy in multidrug resistant human A549RT-eto cells assessed as increase in beclin-1 protein level at 20 ug/ml incubated for 24 hrs in presence of pan-caspase inhibitor Z-VAD by immunoblot; assay type: functional; how it was run: as §1
Homo sapiens [11] = species on record: Homo sapiens; assay: Induction of autophagy in multidrug resistant human A549RT-eto cells assessed as increase in LC3-I to LC3-II conversion at 20 ug/ml incubated for 24 hrs in presence of beclin-1 siRNA by immunoblot; assay type: functional; how it was run: as §3
Homo sapiens [12] = species on record: Homo sapiens; assay: Induction of apoptosis in multidrug resistant human A549RT-eto cells assessed as increase in PARP cleavage at 20 ug/ml incubated for 24 hrs in presence of pan-caspase inhibitor Z-VAD by Western blot method; assay type: functional; how it was run: as §1
Homo sapiens [13] = species on record: Homo sapiens; assay: Cytotoxicity in multidrug resistant human A549RT-eto cells assessed as reduction in cell survival at 20 ug/ml incubated for 12 hrs by MTT assay; assay type: functional, cell-based
How it was run: (§5)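 A549RT-eto cells held at fixed 20 µg/ml and sampled at several exposure times (0, 6, 12, 24 h); survival scored.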

Homo sapiens [14] = species on record: Homo sapiens; assay: Cytotoxicity in multidrug resistant human A549RT-eto cells assessed as reduction in cell survival at 20 ug/ml incubated for 24 hrs by MTT assay; assay type: functional, cell-based; how it was run: as §5
Homo sapiens [15] = species on record: Homo sapiens; assay: Induction of apoptosis in multidrug resistant human A549RT-eto cells assessed as reduction in pro-caspse-8 protein expression at 10 to 20 ug/ml incubated for 12 hrs by Western blot method; assay type: functional
How it was run: (§6)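 A549RT-eto cells treated at 10 and 20 µg/ml, lysed at 12 h; lysates resolved on 12% SDS-PAGE; immunoblot for pro-caspase 8 and PARP cleavage.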

Homo sapiens [16] = species on record: Homo sapiens; assay: Induction of apoptosis in multidrug resistant human A549RT-eto cells assessed as reduction in pro-caspse-9 protein expression at 10 to 20 ug/ml incubated for 12 hrs by Western blot method; assay type: functional
Homo sapiens [17] = species on record: Homo sapiens; assay: Induction of autophagy in multidrug resistant human A549RT-eto cells assessed as reduction in mTOR phosphorylation at 7.5 to 20 ug/ml incubated for 12 hrs by immunoblot
A549 = assay: Cytotoxicity in human A549 cells incubated for 72 hrs by MTT assay; assay type: functional, cell-based; details: A549, 72 h
How it was run: (§7)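 Parental A549 and etoposide-resistant A549RT-eto cells exposed 72 h to two-fold serial dilutions, 25 to 1.56 µg/ml; viability by MTT; IC50 derived from dose-response; mean of triplicates with standard deviation.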

Homo sapiens [18] = species on record: Homo sapiens; assay: Induction of apoptosis in multidrug resistant human A549RT-eto cells assessed as increase in PARP cleavage at 10 to 20 ug/ml incubated for 12 hrs by Western blot method; assay type: functional; how it was run: as §6
Homo sapiens [19] = species on record: Homo sapiens; assay: Induction of cell death in multidrug resistant human A549RT-eto cells incubated for 72 hrs by MTT assay; assay type: functional; how it was run: as §7
Homo sapiens [20] = species on record: Homo sapiens; assay: Induction of autophagy in multidrug resistant human A549RT-eto cells assessed as increase in LC3-I to LC3-II conversion at 20 ug/ml incubated for 24 hrs by immunoblot; assay type: functional
[21] = Cytotoxicity in multidrug resistant human A549RT-eto cells incubated for 72 hrs by MTT assay; assay type: functional, cell-based; how it was run: as §7
Homo sapiens [22] = species on record: Homo sapiens; assay: Induction of autophagy in multidrug resistant human A549RT-eto cells assessed as increase in LC3-I to LC3-II conversion at 7.5 to 20 ug/ml incubated for 12 hrs by immunoblot
Homo sapiens [23] = species on record: Homo sapiens; assay: Induction of autophagy in multidrug resistant human A549RT-eto cells assessed as increase in vacuoles formation at 7.5 to 20 ug/ml by light microscopy
Homo sapiens [24] = species on record: Homo sapiens; assay: Induction of apoptosis in multidrug resistant human A549RT-eto cells assessed as increase in PARP cleavage at 20 ug/ml incubated for 24 hrs in presence of beclin-1 siRNA by Western blot method; assay type: functional; how it was run: as §3
Homo sapiens [25] = species on record: Homo sapiens; assay: Reduction in P-gp protein expression in multidrug resistant human A549RT-eto cells at 20 ug/ml incubated for 24 hrs by immunoblot; assay type: functional; how it was run: as §4
Homo sapiens [26] = species on record: Homo sapiens; assay: Induction of autophagy in multidrug resistant human A549RT-eto cells assessed as increase in beclin-1 protein level at 7.5 to 20 ug/ml incubated for 12 hrs by immunoblot
Homo sapiens [27] = species on record: Homo sapiens; assay: Induction of autophagy in multidrug resistant human A549RT-eto cells assessed as increase in GFP-LC3-II puncta at 7.5 to 20 ug/ml incubated for 24 hrs by fluorescence microscopy; assay type: functional
[28] = Induction of cell death in multidrug resistant human A549RT-eto cells assessed as cell survival at 20 ug/ml incubated for 24 hrs in absence of pan-caspase inhibitor Z-VAD by light microscopy; assay type: functional; details: read-out: Survival
How it was run: (§8)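 Etoposide-resistant A549RT-eto cells exposed for 24 h to XanX 20 µg/ml, pan-caspase inhibitor Z-VAD 20 µM, or both combined. Morphology inspected by light microscope. Viability read by MTT assay as percentage relative to control. Values are the mean of at least three experiments.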

[29] = Induction of cell death in multidrug resistant human A549RT-eto cells assessed as cell survival at 20 ug/ml incubated for 24 hrs in presence of pan-caspase inhibitor Z-VAD by MTT assay (reference value: 30%); assay type: functional; details: read-out: Survival; how it was run: as §8
Homo sapiens [30] = species on record: Homo sapiens; assay: Induction of cell death in multidrug resistant human A549RT-eto cells at 20 ug/ml incubated for 24 hrs in presence of beclin-1 siRNA by MTT assay; assay type: functional; how it was run: as §3
Homo sapiens [31] = species on record: Homo sapiens; assay: Induction of apoptosis in multidrug resistant human A549RT-eto cells assessed as increase in PARP cleavage at 20 ug/ml incubated for 24 hrs in presence of HDAC4 siRNA by Western blot method; assay type: functional
[32] = Induction of cell death in multidrug resistant human A549RT-eto cells assessed as cell survival at 20 ug/ml incubated for 24 hrs in presence of pan-caspase inhibitor Z-VAD by light microscopy (reference value: 30%); assay type: functional; details: read-out: Survival; how it was run: as §8
[33] = Induction of cell death in multidrug resistant human A549RT-eto cells assessed as cell survival at 20 ug/ml incubated for 24 hrs in absence of pan-caspase inhibitor Z-VAD by MTT assay; assay type: functional; details: read-out: Survival; how it was run: as §8
Homo sapiens [34] = species on record: Homo sapiens; assay: Induction of autophagy in multidrug resistant human A549RT-eto cells assessed as increase in beclin-1 protein level at 20 ug/ml incubated for 24 hrs in presence of HDAC4 siRNA by immunoblot; assay type: functional; how it was run: as §2

## CC(C)=CCc1c2c(c3oc4c(O)c(O)ccc4c(=O)c3c1O)C(C)(C)C(C)O2 (stereo not given)
Homo sapiens [1]
  Activity: Active
[2]
  Activity: 80%
Homo sapiens [3]
  Activity: Active
Homo sapiens [4]
  Activity: inactive
Homo sapiens [5]
  Activity: Active
Homo sapiens [6]
  Activity: Active
Homo sapiens [7]
  Activity: Dose-dependent effect
[8]
  Activity: 60%
Homo sapiens [9]
  Activity: inactive
Homo sapiens [10]
  Activity: Active
Homo sapiens [11]
  Activity: inactive
Homo sapiens [12]
  Activity: inactive
Homo sapiens [13]
  Activity: inactive
Homo sapiens [14]
  Activity: Active
Homo sapiens [15]
  Activity: Active
Homo sapiens [16]
  Activity: Active
Homo sapiens [17]
  Activity: Active
A549
  IC50: 2.56 µg/mL (≈ 6.46 µM)
Homo sapiens [18]
  Activity: Active
Homo sapiens [19]
  Activity: Dose-dependent effect
Homo sapiens [20]
  Activity: Active
[21]
  IC50: 4.65 µg/mL (≈ 11.7 µM)
Homo sapiens [22]
  Activity: Active
Homo sapiens [23]
  Activity: Active
Homo sapiens [24]
  Activity: Active
Homo sapiens [25]
  Activity: Active
Homo sapiens [26]
  Activity: Active
Homo sapiens [27]
  Activity: Active
[28]
  viability at 20 µg/mL: 30%
[29]
  viability at 20 µg/mL: 85%
Homo sapiens [30]
  Activity: inactive
Homo sapiens [31]
  Activity: Active
[32]
  viability at 20 µg/mL: 85%
[33]
  viability at 20 µg/mL: 30%
Homo sapiens [34]
  Activity: Active
